# Measured values: PMC7004521 (Cancer Science, 2019)
# Entries after “also recorded” stand apart in the source; their conditions may differ. Where two headings read alike, the source gives them in different places.
# How the values were obtained:
# [1] = tested on: advanced solid tumors; settings: Japanese patients with advanced solid tumors; cited from earlier work
# [2] = tested on: MET‐dependent tumors; settings: tolerable doses; animal models incl. NSCLC, HCC, GBM; cited from earlier work
# [3] = tested on: p‐MET; experiment: p‐MET immunohistochemistry in paired tumor biopsies; format: in vivo, human; settings: 450 mg bid capsule, cycle 1 day 15, one advanced CRC patient
# [4] = tested on: MET‐dysregulated advanced solid tumors; experiment: Best overall response according to investigator; format: in vivo, human
# Method in brief: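 Patients with MET-dysregulated advanced solid tumours took oral twice-daily doses in 28-day cycles: 100–600 mg capsules or 400 mg tablets in escalation, and 600 mg capsules or 400 mg tablets in expansion. Tumours were assessed by CT, or by contrast MRI for GBM or when CT was contraindicated. Response was judged by the investigator per RECIST v1.0 (the ORR endpoint is defined per v1.1), or MacDonald criteria for GBM.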
# [5] = tested on: MET; settings: cellular assays; cited from earlier work
# [6] = tested on: other kinases; settings: large panels of biochemical and binding assays; cited from earlier work
# [7] = tested on: MET; settings: biochemical assays; cited from earlier work
# [8] = dose‐expansion cohorts, N = 18 evaluable
# [9] = escalation 400 mg bid tablet n=5
# [10] = expansion RP2D gastric cancer n=9
# [11] = expansion RP2D other indications n=18
compound,measurement,setting,value
CNC(=O)c1ccc(-c2cnc3ncc(Cc4ccc5ncccc5c4)n3n2)cc1F [capmatinib],best overall response stable disease,[1],18.2%
same,effect on MET‐dependent tumors,[2],regression of MET‐dependent tumors
same,p‐MET H‐score (IHC) on treatment,[3],2
same,Best overall response: Complete response,[4]; all escalations N=38,0 n (%)
same,Best overall response: Partial response,[4]; all escalations N=38,0 n (%)
same,Best overall response: Progressive disease,[4]; all escalations N=38,25 (66) n (%)
same,Best overall response: Unknown,[4]; all escalations N=38,3 (5) n (%)
same,Best overall response: Complete response,[4]; all expansions RP2D N=38,0 n (%)
same,Best overall response: Partial response,[4]; all expansions RP2D N=38,0 n (%)
same,tumor shrinkage,"[4]; dose escalation, 450 mg bid capsule, colon cancer and HCC",tumor shrinkage was observed in two patients; also recorded: tumor shrinkage was observed for two patients
same,patients with best percentage change from baseline in sum of tumor diameters <0,[4]; [8],7 n
same,patients with best percentage change from baseline in sum of tumor diameters >0,[4]; [8],11 n
same,Best overall response: Complete response,[4]; escalation 100 mg bid n=4,0 n (%)
same,Best overall response: Partial response,[4]; escalation 100 mg bid n=4,0 n (%)
same,Best overall response: Progressive disease,[4]; escalation 100 mg bid n=4,2 (50) n (%)
same,Best overall response: Stable disease,[4]; escalation 100 mg bid n=4,2 (50) n (%)
same,Best overall response: Unknown,[4]; escalation 100 mg bid n=4,0 n (%)
same,Best overall response: Complete response,[4]; escalation 200 mg bid n=5,0 n (%)
same,Best overall response: Partial response,[4]; escalation 200 mg bid n=5,0 n (%)
same,Best overall response: Progressive disease,[4]; escalation 200 mg bid n=5,4 (80) n (%)
same,Best overall response: Stable disease,[4]; escalation 200 mg bid n=5,1 (20) n (%)
same,Best overall response: Unknown,[4]; escalation 200 mg bid n=5,0 n (%)
same,Best overall response: Complete response,[4]; escalation 250 mg bid n=4,0 n (%)
same,Best overall response: Partial response,[4]; escalation 250 mg bid n=4,0 n (%)
same,Best overall response: Stable disease,[4]; escalation 250 mg bid n=4,1 (25) n (%)
same,Best overall response: Unknown,[4]; escalation 250 mg bid n=4,1 (25) n (%)
same,Best overall response: Complete response,[4]; escalation 350 mg bid n=3,0 n (%)
same,Best overall response: Partial response,[4]; escalation 350 mg bid n=3,0 n (%)
same,Best overall response: Progressive disease,[4]; escalation 350 mg bid n=3,2 (67) n (%)
same,Best overall response: Stable disease,[4]; escalation 350 mg bid n=3,1 (33) n (%)
same,Best overall response: Unknown,[4]; escalation 350 mg bid n=3,0 n (%)
same,Best overall response: Complete response,[4]; [9],0 n (%)
same,Best overall response: Partial response,[4]; [9],0 n (%)
same,Best overall response: Progressive disease,[4]; [9],3 (60) n (%)
same,Best overall response: Stable disease,[4]; [9],2 (40) n (%)
same,Best overall response: Unknown,[4]; [9],0 n (%)
same,Best overall response: Complete response,[4]; escalation 450 mg bid n=9,0 n (%)
same,Best overall response: Partial response,[4]; escalation 450 mg bid n=9,0 n (%)
same,Best overall response: Progressive disease,[4]; escalation 450 mg bid n=9,6 (67) n (%)
same,Best overall response: Stable disease,[4]; escalation 450 mg bid n=9,2 (22) n (%)
same,Best overall response: Unknown,[4]; escalation 450 mg bid n=9,1 (11) n (%)
same,Best overall response: Complete response,[4]; escalation 600 mg bid n=8,0 n (%)
same,Best overall response: Partial response,[4]; escalation 600 mg bid n=8,0 n (%)
same,Best overall response: Progressive disease,[4]; escalation 600 mg bid n=8,6 (75) n (%)
same,Best overall response: Stable disease,[4]; escalation 600 mg bid n=8,1 (13) n (%)
same,Best overall response: Unknown,[4]; escalation 600 mg bid n=8,1 (13) n (%)
same,Best overall response: Complete response,[4]; expansion RP2D HCC n=11,0 n (%)
same,Best overall response: Partial response,[4]; expansion RP2D HCC n=11,0 n (%)
same,Best overall response: Progressive disease,[4]; expansion RP2D HCC n=11,1 (9.1) n (%)
same,Best overall response: Stable disease,[4]; expansion RP2D HCC n=11,5 (46) n (%)
same,Best overall response: Unknown,[4]; expansion RP2D HCC n=11,5 (46) n (%)
same,Best overall response: Complete response,[4]; [10],0 n (%)
same,Best overall response: Partial response,[4]; [10],0 n (%)
same,Best overall response: Progressive disease,[4]; [10],3 (33) n (%)
same,Best overall response: Stable disease,[4]; [10],2 (22) n (%)
same,Best overall response: Unknown,[4]; [10],4 (44) n (%)
same,Best overall response: Complete response,[4]; [11],0 n (%)
same,Best overall response: Partial response,[4]; [11],0 n (%)
same,Best overall response: Progressive disease,[4]; [11],9 (50) n (%)
same,Best overall response: Stable disease,[4]; [11],5 (28) n (%)
same,Best overall response: Unknown,[4]; [11],4 (22) n (%)
same,stable disease,"[4]; expansion, other advanced solid tumor types, five of 18 patients",28%
same,tumor reduction in patients with GCN ≥6,"[4]; expansion, two other solid tumor patients",substantial tumor reduction
same,IC50,[5],~1 nM
same,selectivity versus other kinases,[6],highly selective versus other kinases
same,IC50,[7],0.13 nM
